The record followed here is ChEMBL document CHEMBL2311435, “Development of 18F-labeled picolinamide probes for PET imaging of malignant melanoma” (J Med Chem, 2013).

The structures appear in SMILES notation.

This series concerns Mus musculus. The series can be described thus: Biodistribution in tumor of C57BL/6 mouse xenografted with mouse B16F10 cells at 3.7 MBq, iv after 2 hrs by gamma-scintillation counting analysis. It counts as ADME, organism-based, Neoplasm, B16-F10. The following applies: in vivo. In outline:
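1.0 × 10^6 B16F10 cells in PBS injected subcutaneously into the right shoulder of C57BL/6 mice, grown to 0.5 cm (~10 day). Tail-vein injection of about 3.7 MBq (100 μCi) 18F probe in PBS (0.1 M, pH 7.4). Killed at 1.0 or 2.0 h p.i. (n = 4 per group). Tissues excised, weighed and gamma-counted; uptake expressed as %ID/g, mean ± SD.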

For the compound `CCN(CC)CCNC(=O)c1ccc([18F])cc1`, the Drug uptake worked out at 5.94 % ID/g.
